# Laboratory results published in paper PMC2668958 (Combinatorial chemistry & high throughput screening, 2008).
# Tests used:
# Glucocerebrosidase (GC) [1] = molecular target: T1, Glucocerebrosidase (GC) (Homo sapiens, UniProt P04062, R534H); assay: Res-β-Glc; format: biochemical
# T1 sequence (P04062 40-536 R534H): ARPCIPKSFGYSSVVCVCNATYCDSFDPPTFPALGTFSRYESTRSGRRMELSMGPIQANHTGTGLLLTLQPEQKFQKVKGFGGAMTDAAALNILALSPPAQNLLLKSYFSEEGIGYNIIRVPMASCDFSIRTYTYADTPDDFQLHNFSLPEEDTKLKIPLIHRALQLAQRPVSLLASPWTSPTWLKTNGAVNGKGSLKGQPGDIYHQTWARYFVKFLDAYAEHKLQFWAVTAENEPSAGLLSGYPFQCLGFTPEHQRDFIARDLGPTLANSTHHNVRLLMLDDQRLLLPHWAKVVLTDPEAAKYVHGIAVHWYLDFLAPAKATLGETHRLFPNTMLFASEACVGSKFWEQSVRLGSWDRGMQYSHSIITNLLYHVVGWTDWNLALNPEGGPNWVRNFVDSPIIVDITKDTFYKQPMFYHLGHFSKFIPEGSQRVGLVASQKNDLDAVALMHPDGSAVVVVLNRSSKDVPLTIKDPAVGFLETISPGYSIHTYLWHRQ
# Glucocerebrosidase (GC) [2] = molecular target: T1, Glucocerebrosidase (GC); assay: "red" GC enzyme kinetic assay, 384-well; format: biochemical; conditions: substrate of "red" assay, 1.9 nM enzyme
# Outline: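 Kinetics were run in 384-well plates with 1.9 nM GC in pH 5.9 citrate/K2HPO4 buffer containing 0.01% Tween-20 and 10 mM sodium taurocholate. Res-β-Glc was added at final 100, 60, 40, 20, 10, 5 and 2.5 μM at RT, with no stop step. One plate was read continuously for 610 nm emission at 2 min intervals. Product was converted using a resorufin standard curve in assay buffer.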
# Glucocerebrosidase (GC) [3] = molecular target: T1, Glucocerebrosidase (GC); assay: "blue" GC enzyme kinetic assay, 384-well; format: biochemical; conditions: substrate of "blue" assay, 1.9 nM enzyme
# Outline: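 384-well format. 1.9 nM GC in pH 5.9 buffer (50 mM citric acid, 176 mM K2HPO4, 0.01% Tween-20, 10 mM sodium taurocholate). Reaction started with 4MU-β-Glc at final 3000–23.4 μM (1:2 series, eight levels), run at RT. Separate plates were stopped with 1 M NaOH/1 M glycine pH 10 at 2, 4, 6, 8, 10 and 12 min and read at 440 nm. Product was quantified from a 4-methylumbelliferone standard curve.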
# Glucocerebrosidase (GC) [4] = molecular target: T1, Glucocerebrosidase (GC); assay: 4MU-β-Glc; format: biochemical; conditions: read-out: IC50 in the "blue" GC assay; known GC inhibitors; 800 μM 4MU-β-Glc, 1.9 nM enzyme
# [5] = CBE solutions in DMSO left at RT for more than a few hours (data not shown)
# [6] = varied substrate concentrations
structure (smiles),measurement,setting,value
N.N.[Cl][Pt][Cl] [Cisplatin],GC inhibitory activity on hit confirmation,"Glucocerebrosidase (GC) [1]; neat samples of primary hits, ""red"" GC enzyme assay",inactive
"CC[N+](CC)(CC)CCOc1cccc(OCC[N+](CC)(CC)CC)c1OCC[N+](CC)(CC)CC [compound 3, Gallamine triethiodide]",IC50,Glucocerebrosidase (GC) [1],3.59 µM
"O=C(/C=C/c1ccc(O)cc1)c1ccc(O)cc1O [compound 2, Isoliquiritigenin]",IC50,Glucocerebrosidase (GC) [1],2.57 µM
"CN[C@@H](C)[C@H](O)c1ccccc1 [compound 1, (-)-Ephedrine hemisulfate]",IC50,Glucocerebrosidase (GC) [1],0.79 µM
"O=c1c2ccccc2[se]n1-c1ccccc1 [compound 10, Ebselen]",IC50,Glucocerebrosidase (GC) [1],0.63 µM
"O=c1ccc2nc3ccc(O[C@@H]4O[C@H](CO)[C@@H](O)[C@H](O)[C@H]4O)cc3oc-2c1 [Res-β-Glc, Resorufin β-D-glucopyranoside]",Vmax,Glucocerebrosidase (GC) [2],7.11 pmol/min
same,Km,Glucocerebrosidase (GC) [2]; [6],33 µM
"C[N+]1(C)CCN(c2ccccc2)CC1 [compound 6, 1,1-Dimethyl-4-phenyl-piperazinium iodide]",IC50,Glucocerebrosidase (GC) [1],6.8 µM
"Cc1cc(=O)oc2cc(O[C@@H]3O[C@H](CO)[C@@H](O)[C@H](O)[C@H]3O)ccc12 [4MU-β-Glc, 4-methylumbelliferyl β-D-glucopyranoside]",Vmax,Glucocerebrosidase (GC) [3],1.56 pmol/min
same,Km,Glucocerebrosidase (GC) [3]; [6],768 µM
"O[C@H]1[C@H](O)[C@@H](O)[C@@H]2O[C@@H]2[C@@H]1O [CBE, Conduritol β-epoxide]",IC50,"Glucocerebrosidase (GC) [1]; read-out: IC50 in the ""red"" GC assay, known GC inhibitors, 30 μM Res-β-Glc, 1.9 nM enzyme",13 µM
same,IC50,Glucocerebrosidase (GC) [4],15.4 µM
same,shift of IC50 value,[5],2- to 10 fold
